Consider 41 molecules from ChEMBL document CHEMBL1153722, “Design, synthesis, and characterization of peptide-based rab geranylgeranyl transferase inhibitors” (J Med Chem, 2009).

SMILES strings stand for the structures. Peptide text beside a SMILES is read from it. * marks the point of attachment. Hydrocinnamoyl = O=C(CCc1ccccc1)*; Cbz = O=C(OCc1ccccc1)*; NHBn = c1ccc(CN*)cc1; NHPh = c1ccc(N*)cc1

For the test, the species on record is Rattus norvegicus. Briefly: Inhibition of rat recombinant Rab geranylgeranyltransferase at 100 uM in presence of canine Rab7 and rat REP1 NBD-FPP based continuous fluorimetric assay. Summed up: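 Continuous fluorometric assay in 96/384-well format: 3 μM Rab7, 3 μM REP1, 9 μM NBD-FPP and 400 nM RabGGTase, with or without inhibitor. […] IC50 was calculated from three independent measurements.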
As to `NCCCC[C@H](NC(=O)c1coc(-c2ccccc2)n1)C(=O)NCC(=O)N[C@@H](Cc1ccc(O)cc1)C(=O)O`, the inhibition (commonly the drop in the measured response relative to a control, in per cent) is 100%.
For `CN(C(=O)[C@@H](Cc1c[nH]cn1)NC(=O)OCc1ccccc1)[C@@H](Cc1ccc(O)cc1)C(=O)N[C@@H](Cc1ccccc1)C(=O)O` the value was 34%.
For `O=C(CCc1ccccc1)N[C@@H](CO)C(=O)NCC(=O)N[C@@H](CO)C(=O)Nc1ccccc1` (Hydrocinnamoyl-Ser-Gly-Ser-NHPh) the value was 93%; for `O=C(CCc1ccc(F)cc1)N[C@@H](Cc1ccc(O)cc1)C(=O)NCC(=O)N[C@@H](Cc1ccc(O)cc1)C(=O)NCc1ccc(F)cc1F`, 89%; for `C[C@H](NC(=O)[C@@H](NC(=O)c1ccc(-c2ccccc2)cc1)[C@@H](C)O)C(=O)N[C@@H](CCC(N)=O)C(=O)Nc1cccc(Br)n1`, 77%.
`C=CCCCCCCCCCOC(=O)[C@H](CCC(N)=O)NC(=O)[C@H](Cc1ccccc1)NC(=O)[C@H](CO)NC(=O)CCc1ccccc1`: the inhibition was 120%.
Turning to `CCCCCCCCCCCCCC(=O)OC[C@H](NC(=O)CNC(=O)[C@H](COC(=O)CCCCCCCCCCCCC)NC(=O)c1coc(-c2ccccc2)n1)C(=O)O`, the inhibition is 106%.
For `NCCCC[C@H](NC(=O)CCc1ccccc1)C(=O)N[C@@H](Cc1c[nH]cn1)C(=O)N[C@@H](CO)C(=O)NCc1cccc(F)c1` the value was 96%; for `O=C(CCc1ccccc1)N[C@@H](CO)C(=O)N[C@@H](Cc1ccccc1)C(=O)N[C@@H](CO)C(=O)Nc1ccc(F)cc1F`, 96%.
`COC(=O)[C@H](Cc1cn(C(c2ccccc2)(c2ccccc2)c2ccccc2)cn1)NC(=O)[C@H](Cc1ccccc1)NC(=O)CNC(=O)c1csc(-c2cccs2)n1`: the inhibition worked out at 69%.
As for `CC[C@H](C)[C@H](NC(=O)c1ccc(-c2ccccc2)cc1)C(=O)N[C@@H](C(=O)N[C@@H](CCC(N)=O)C(N)=O)C(C)C`, the figure is 89%.
In the case of `CCCCCCCCCCC(=O)N[C@@H](Cc1c[nH]cn1)C(=O)N[C@@H](Cc1ccccc1)C(=O)N[C@@H](Cc1ccc(O)cc1)C(=O)OCCN`, the inhibition was found to be 61%.
In the case of `NCCCC[C@H](NC(=O)CCc1ccccc1)C(=O)N[C@@H](Cc1c[nH]cn1)C(=O)N[C@@H](CO)C(=O)O` (Hydrocinnamoyl-Lys-His-Ser-OH), the inhibition is 89%.
As for `CN(CCc1ccccn1)C(=O)[C@H](Cc1ccc(O)cc1)NC(=O)CNC(=O)[C@H](Cc1c[nH]cn1)NC(=O)OCc1ccccc1`, the figure is 85%; as for `NC(=O)[C@H](Cc1ccc(O)cc1)NC(=O)CNC(=O)[C@H](Cc1c[nH]cn1)NC(=O)OCc1ccccc1` (Cbz-His-Gly-Tyr-NH2), 89%.
Regarding `C[C@H](NC(=O)/C=C/c1ccc(F)cc1)C(=O)NCC(=O)N[C@@H](Cc1ccc(O)cc1)C(=O)NC1CCCCC1`, the inhibition was 11%.
As for `COC(=O)[C@H](CO)NC(=O)CNC(=O)[C@H](Cc1ccccc1)NC(=O)C1COC(c2ccccc2)=N1` (stereo partly specified), the figure is 136%; as for `CCCCCCCCCCC(=O)N[C@@H](CC1=NCN=C1)C(=O)N[C@@H](Cc1c[nH]cn1)C(=O)N[C@@H](Cc1ccc(O)cc1)C(=O)Nc1ccccc1N`, 74%; as for `O=C(CNC(=O)C1CCCN1C(=O)/C=C/c1ccccc1)NC(Cc1ccccc1)C(=O)NCc1ccc(F)cc1F` (stereo unspecified), 54%.
In the case of `O=C(CNC(=O)[C@H](Cc1c[nH]cn1)NC(=O)OCc1ccccc1)N[C@@H](Cc1ccc(O)cc1)C(=O)O` (Cbz-His-Gly-Tyr-OH), the inhibition was 75%.
For the molecule `C=CCOC(=O)[C@H](Cc1ccccc1)N(C)C(=O)[C@H](Cc1ccc(OC)cc1)N(C)C(=O)[C@@H](Cc1ccc(O)cc1)NC(=O)CCc1ccccc1`, the inhibition was 74%.
In the case of `C[C@@H](O)[C@H](NC(=O)/C=C/c1ccccc1)C(=O)N[C@@H](Cc1ccccc1)C(=O)N[C@@H](CCC(N)=O)C(=O)Nc1ccc(F)c(Cl)c1`, the inhibition was determined as 91%.
For `C[C@H](NC(=O)[C@@H](NC(=O)c1ccc(-c2ccccc2)cc1)[C@@H](C)O)C(=O)N[C@@H](CCC(=O)O)C(N)=O` the value was 82%.
Regarding `CCCCCCCCCCCOc1ccc(C(=O)N[C@@H](Cc2c[nH]cn2)C(=O)N[C@@H](Cc2c[nH]cn2)C(=O)N[C@@H](Cc2c[nH]cn2)C(=O)OC)cc1`, the inhibition was 87%.
As for `CCCCCCCCCCOc1ccc(C(=O)N[C@@H](Cc2c[nH]cn2)C(=O)N[C@@H](Cc2c[nH]cn2)C(=O)N[C@@H](CO)C(=O)NCCCn2ccnc2)cc1`, the figure is 52%.
As to `CCCCOC(=O)[C@H](Cc1ccc(O)cc1)NC(=O)CNC(=O)[C@H](Cc1ccc(O)cc1)NC(=O)CCc1ccc(F)cc1`, the inhibition was found to be 47%.
For the molecule `COc1ccc(C[C@@H](C(=O)N(C)[C@@H](Cc2ccccc2)C(=O)OCC(=O)O)N(C)C(=O)[C@@H](Cc2ccc(O)cc2)NC(=O)CCc2ccccc2)cc1`, the inhibition is 47%.
For `O=C(CCNC(=O)[C@H](Cc1c[nH]cn1)NC(=O)OCc1ccccc1)N[C@@H](Cc1ccc(O)cc1)C(=O)O`, the inhibition was 90%.
As for `CCCCCCCCCCCOc1ccc(C(=O)N[C@@H](Cc2c[nH]cn2)C(=O)N[C@@H](Cc2c[nH]cn2)C(=O)N[C@@H](Cc2c[nH]cn2)C(N)=O)cc1`, the figure is 32%.
Take `CCCCCCCCCCCOc1ccc(C(=O)N[C@@H](Cc2c[nH]cn2)C(=O)N[C@@H](Cc2c[nH]cn2)C(=O)N[C@@H](Cc2c[nH]cn2)C(=O)OCCN)cc1`: the inhibition was 101%.
As for `O=C(CCc1ccccc1)N[C@@H](CO)C(=O)N[C@@H](Cc1ccccc1)C(=O)N[C@@H](CO)C(=O)NCc1ccccc1` (Hydrocinnamoyl-Ser-Phe-Ser-NHBn), the figure is 95%.
For `O=C(CNC(=O)[C@H](Cc1ccc(O)cc1)NC(=O)c1ccc(F)cc1)N[C@@H](Cc1ccc(O)cc1)C(=O)NC1CCCCC1`, the inhibition stood at 74%.
For `CC[C@H](C)[C@H](NC(=O)/C=C/c1ccc(F)cc1)C(=O)N[C@@H](C)C(=O)N[C@@H](CCC(N)=O)C(=O)OC` the value was 83%.
As for `COc1ccc(C[C@@H](C(=O)N(C)[C@@H](Cc2ccccc2)C(=O)O)N(C)C(=O)[C@@H](Cc2ccc(O)cc2)NC(=O)CCc2ccccc2)cc1`, the figure is 46%; as for `NC(=O)[C@H](Cc1ccc(O)cc1)NC(=O)CCNC(=O)[C@H](Cc1c[nH]cn1)NC(=O)OCc1ccccc1`, 89%; as for `C=CCCCOC(=O)[C@H](CCC(N)=O)NC(=O)[C@H](C)NC(=O)[C@@H](NC(=O)c1ccc(-c2ccccc2)cc1)[C@@H](C)O`, 89%.
For `CC(C)CCNC(=O)[C@H](CO)NC(=O)CNC(=O)[C@H](CO)NC(=O)/C=C/c1ccc(F)cc1` the value was 85%; for `CCCCCCCCCCC(=O)N[C@@H](Cc1c[nH]cn1)C(=O)N[C@@H](Cc1c[nH]cn1)C(=O)N[C@@H](Cc1ccc(O)cc1)C(=O)NCc1ccccn1`, 80%; for `NCCOC(=O)[C@H](Cc1ccc(O)cc1)NC(=O)[C@H](Cc1ccc(O)cc1)NC(=O)[C@H](Cc1ccc(O)cc1)NC(=O)c1ccc(F)cc1F`, 97%.
For the molecule `O=C(CCc1ccc(F)cc1)N[C@@H](Cc1ccc(O)cc1)C(=O)NCC(=O)N[C@@H](Cc1ccc(O)cc1)C(=O)NC1CCCCC1`, the inhibition is 88%.
Take `NCCOC(=O)[C@H](Cc1ccc(O)cc1)NC(=O)CNC(=O)[C@H](Cc1c[nH]cn1)NC(=O)OCc1ccccc1`: the inhibition worked out at 101%.
